In brackets after ≈: the same amount, converted by molar mass.
How the values were obtained:
Assay type in all cases: functional
Diutina rugosa = assay: Antifungal activity against Candida rugosa NCIM 3462 at 100 ug/ml after 48 hrs by agar well diffusion method; details: NCIM 3462, 48 h, read-out: IZ
In short: (§1)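 Test samples and DMSO controls incubated at 27 °C for 48 h. Inhibition zone diameter measured in mm. Three to four replicates per treatment.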

Pseudomonas aeruginosa = assay: Antibacterial activity against Pseudomonas aeruginosa MTCC 741 by broth dilution method
In short: (§2)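 Broth dilution per NCCL standards; all phosphorus ylides and conjugated alkynes tested in vitro.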

Staphylococcus aureus = assay: Antibacterial activity against Staphylococcus aureus MTCC 96 by broth dilution method; in short: as §2
Aspergillus niger = assay: Antifungal activity against Aspergillus niger MTCC 344 at 100 ug/ml after 48 hrs by agar well diffusion method; details: MTCC 344, 48 h, read-out: IZ; in short: as §1
Klebsiella pneumoniae = assay: Antibacterial activity against Klebsiella pneumoniae MTCC 618 by broth dilution method; in short: as §2
Saccharomyces cerevisiae = assay: Antifungal activity against Saccharomyces cerevisiae MTCC 36 at 100 ug/ml after 48 hrs by agar well diffusion method; details: MTCC 36, 48 h, read-out: IZ; in short: as §1
Escherichia coli = assay: Antibacterial activity against Escherichia coli MTCC 443 by broth dilution method; in short: as §2
Bacillus subtilis = assay: Antibacterial activity against Bacillus subtilis MTCC 441 by broth dilution method; in short: as §2
Aspergillus flavus = assay: Antifungal activity against Aspergillus flavus MTCC 277 at 100 ug/ml after 48 hrs by agar well diffusion method; details: MTCC 277, 48 h, read-out: IZ; in short: as §1
Candida albicans = assay: Antifungal activity against Candida albicans MTCC 227 at 100 ug/ml after 48 hrs by agar well diffusion method; details: MTCC 227, 48 h, read-out: IZ; in short: as §1
[1] = system: Staphylococcus epidermidis; assay: Antibacterial activity against Staphylococcus epidermidis MTCC 435 by broth dilution method; in short: as §2

| Structure (SMILES) | zone of inhibition at 100 µg/mL (Diutina rugosa) | MIC (Pseudomonas aeruginosa) | MIC (Staphylococcus aureus) | zone of inhibition at 100 µg/mL (Aspergillus niger) | MIC (Klebsiella pneumoniae) | zone of inhibition at 100 µg/mL (Saccharomyces cerevisiae) | MIC (Escherichia coli) | MIC (Bacillus subtilis) | zone of inhibition at 100 µg/mL (Aspergillus flavus) | zone of inhibition at 100 µg/mL (Candida albicans) | MIC [1] |
| --- | --- | --- | --- | --- | --- | --- | --- | --- | --- | --- | --- |
| N#CC(C(=O)c1ccc(Cl)nc1)=P(c1ccccc1)(c1ccccc1)c1ccccc1 | 0 mm | > 150 µg/mL | > 150 µg/mL | 0 mm | > 150 µg/mL | 0 mm | > 150 µg/mL | > 150 µg/mL | 0 mm | 0 mm | > 150 µg/mL |
| N#CC(C(=O)c1cccnc1Cl)=P(c1ccccc1)(c1ccccc1)c1ccccc1 | 0 mm | > 150 µg/mL | > 150 µg/mL | 0 mm | > 150 µg/mL | 0 mm | > 150 µg/mL | > 150 µg/mL | 0 mm | 0 mm | > 150 µg/mL |
| CCOC(=O)C(C(=O)c1ccc(Cl)nc1)=P(c1ccccc1)(c1ccccc1)c1ccccc1 | 0 mm | > 150 µg/mL | > 150 µg/mL | 0 mm | > 150 µg/mL | 0 mm | > 150 µg/mL | > 150 µg/mL | 0 mm | 0 mm | > 150 µg/mL |
| CC(C)OC(=O)C(C(=O)c1ccc(Cl)nc1)=P(c1ccccc1)(c1ccccc1)c1ccccc1 | 0 mm | > 150 µg/mL | > 150 µg/mL | 0 mm | > 150 µg/mL | 0 mm | > 150 µg/mL | > 150 µg/mL | 0 mm | 0 mm | > 150 µg/mL |
| N#CC(C(=O)c1cc(F)c(Cl)nc1Cl)=P(c1ccccc1)(c1ccccc1)c1ccccc1 | 0 mm | > 150 µg/mL | > 150 µg/mL | 0 mm | > 150 µg/mL | 0 mm | > 150 µg/mL | > 150 µg/mL | 0 mm | 0 mm | > 150 µg/mL |
| Cc1ccccc1C(=O)C(C#N)=P(c1ccccc1)(c1ccccc1)c1ccccc1 | 0 mm | > 150 µg/mL | > 150 µg/mL | 0 mm | > 150 µg/mL | 0 mm | > 150 µg/mL | > 150 µg/mL | 0 mm | 0 mm | > 150 µg/mL |
| CCOC(=O)C(C(=O)c1ccccc1C)=P(c1ccccc1)(c1ccccc1)c1ccccc1 | 0 mm | > 150 µg/mL | > 150 µg/mL | 0 mm | > 150 µg/mL | 0 mm | > 150 µg/mL | > 150 µg/mL | 0 mm | 0 mm | > 150 µg/mL |
| CCOC(=O)C(C(=O)C(C)(C)C)=P(c1ccccc1)(c1ccccc1)c1ccccc1 | 0 mm | > 150 µg/mL | > 150 µg/mL | 0 mm | > 150 µg/mL | 0 mm | > 150 µg/mL | > 150 µg/mL | 0 mm | 0 mm | > 150 µg/mL |
| CCOC(=O)C(C(=O)c1cccnc1Cl)=P(c1ccccc1)(c1ccccc1)c1ccccc1 | 0 mm | > 150 µg/mL | > 150 µg/mL | 0 mm | > 150 µg/mL | 0 mm | > 150 µg/mL | > 150 µg/mL | 0 mm | 0 mm | > 150 µg/mL |
| CCOC(=O)C(C(=O)c1cc(F)c(Cl)nc1Cl)=P(c1ccccc1)(c1ccccc1)c1ccccc1 | 0 mm | > 150 µg/mL | > 150 µg/mL | 0 mm | > 150 µg/mL | 0 mm | > 150 µg/mL | > 150 µg/mL | 0 mm | 0 mm | > 150 µg/mL |
| CC(C)OC(=O)C(C(=O)c1cc(F)c(Cl)nc1Cl)=P(c1ccccc1)(c1ccccc1)c1ccccc1 | 0 mm | > 150 µg/mL | > 150 µg/mL | 0 mm | > 150 µg/mL | 0 mm | > 150 µg/mL | > 150 µg/mL | 0 mm | 0 mm | > 150 µg/mL |
| CCOC(=O)C(C(=O)c1ccco1)=P(c1ccccc1)(c1ccccc1)c1ccccc1 | 0 mm | > 150 µg/mL | > 150 µg/mL | 0 mm | > 150 µg/mL | 0 mm | > 150 µg/mL | > 150 µg/mL | 0 mm | 0 mm | > 150 µg/mL |
| CC(C)OC(=O)C(C(=O)c1ccco1)=P(c1ccccc1)(c1ccccc1)c1ccccc1 | 0 mm | > 150 µg/mL | > 150 µg/mL | 0 mm | > 150 µg/mL | 0 mm | > 150 µg/mL | > 150 µg/mL | 0 mm | 0 mm | > 150 µg/mL |
| N#CC(C(=O)c1ccco1)=P(c1ccccc1)(c1ccccc1)c1ccccc1 | 0 mm | > 150 µg/mL | > 150 µg/mL | 0 mm | > 150 µg/mL | 0 mm | > 150 µg/mL | > 150 µg/mL | 0 mm | 0 mm | > 150 µg/mL |
| CC(C)(C)C(=O)C(C#N)=P(c1ccccc1)(c1ccccc1)c1ccccc1 | 0 mm | > 150 µg/mL | > 150 µg/mL | 0 mm | > 150 µg/mL | 0 mm | > 150 µg/mL | > 150 µg/mL | 0 mm | 0 mm | > 150 µg/mL |
| CC(C)OC(=O)C(C(=O)C(C)(C)C)=P(c1ccccc1)(c1ccccc1)c1ccccc1 | 0 mm | > 150 µg/mL | > 150 µg/mL | 0 mm | > 150 µg/mL | 0 mm | > 150 µg/mL | > 150 µg/mL | 0 mm | 0 mm | > 150 µg/mL |
| CC1(C)S[C@@H]2[C@H](NC(=O)Cc3ccccc3)C(=O)N2[C@H]1C(=O)O [PENICILLIN G] | – | 12.5 µg/mL (≈ 37.4 µM) | 1.56 µg/mL (≈ 4.67 µM) | – | 6.25 µg/mL (≈ 18.7 µM) | – | 12.5 µg/mL (≈ 37.4 µM) | 1.56 µg/mL (≈ 4.67 µM) | – | – | 3.12 µg/mL (≈ 9.35 µM) |
| CN[C@@H]1[C@H](O[C@H]2[C@H](O[C@H]3[C@H](O)[C@@H](O)[C@H](N=C(N)N)[C@@H](O)[C@@H]3N=C(N)N)O[C@@H](C)[C@]2(O)C=O)O[C@@H](CO)[C@H](O)[C@H]1O [STREPTOMYCIN] | – | 1.56 µg/mL (≈ 2.69 µM) | 6.25 µg/mL (≈ 10.7 µM) | – | 3.12 µg/mL (≈ 5.37 µM) | – | 6.25 µg/mL (≈ 10.7 µM) | 6.25 µg/mL (≈ 10.7 µM) | – | – | 3.12 µg/mL (≈ 5.37 µM) |

Source: ChEMBL document CHEMBL2424522, “Demonic axe-like conjugated alkynes in combating microbes” (2013)
